One block for each compound: values may come before it.
Legend:
[1] = Stability at 120 degC after 1 hr; assay type: physicochemical; details: read-out: Stability
Method in brief: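 Prodrugs at 0.5% in 0.5% HPMC/5% dextrose, pH 6.7, in closed vials, autoclaved at 120 °C for 1 h. After cooling, percent remaining was assessed by reverse-phase HPLC with diode-array and ELSD detection.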

[2] = Stability in Dutch-belted rabbit eye assessed as hydrolysis rate; assay type: ADME, tissue-based, Oryctolagus cuniculus
Method in brief: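 Two Dutch-Belted rabbit eyeballs were homogenized in 1× RIPA buffer. Prodrug (from 1 mg/mL DMSO stock) was added to a final 5 µg/mL and kept at 37 °C, sampled at 0, 0.25, 1, 2 and 6 h. Controls were prodrug in RIPA buffer for 120 min at 37 °C. Supernatants were analyzed by LC/MS/MS for prodrug and released parent phenol.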

[3] = Cmax in C57BL/6 mouse retina at 172 nM instilled per eye; assay type: ADME, organism-based; parameters: dose 172 nM, route ophthalmic; details: topical or ocular, 172 nM per eye
Method in brief: (§1)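 Male C57BL/6 mice got one 10 µL eye drop of prodrug (100 µg, 172 nmol per eye). Composite sampling at 0.5, 1, 3, 7 and 24 h post-instillation. Cornea, retina and pooled sclera/choroid were collected, with plasma at euthanasia. Tissues were homogenized in RIPA and extracted with acetonitrile. Prodrug and parent were measured by LC/MS/MS against matrix standards; AUC by linear trapezoidal rule on means.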

[4] = Plasma concentration in C57BL/6 mouse after 24 hrs; assay type: ADME, organism-based
[5] = molecular target: Tyrosine-protein kinase Yes (Homo sapiens, UniProt P07947); test: Inhibition of YES
Chain of Tyrosine-protein kinase Yes (P07947 whole entry): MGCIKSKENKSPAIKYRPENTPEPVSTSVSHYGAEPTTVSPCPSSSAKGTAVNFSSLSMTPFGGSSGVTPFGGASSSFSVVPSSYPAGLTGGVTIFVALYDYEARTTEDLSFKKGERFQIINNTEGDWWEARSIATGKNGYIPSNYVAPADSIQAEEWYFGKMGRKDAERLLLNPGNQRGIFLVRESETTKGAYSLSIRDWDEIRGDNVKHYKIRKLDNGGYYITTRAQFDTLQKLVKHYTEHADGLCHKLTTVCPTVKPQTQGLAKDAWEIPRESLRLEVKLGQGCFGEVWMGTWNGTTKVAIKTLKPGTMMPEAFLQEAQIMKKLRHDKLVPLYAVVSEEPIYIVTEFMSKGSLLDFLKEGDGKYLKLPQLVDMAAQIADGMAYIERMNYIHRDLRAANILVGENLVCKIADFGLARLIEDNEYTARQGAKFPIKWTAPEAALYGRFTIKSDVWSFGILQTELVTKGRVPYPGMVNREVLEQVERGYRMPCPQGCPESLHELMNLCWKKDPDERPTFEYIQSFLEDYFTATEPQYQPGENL

[6] = Tmax in C57BL/6 mouse retina at 172 nM instilled per eye; assay type: ADME, organism-based; details: topical or ocular, 172 nM per eye; method in brief: as §1
Mus musculus [7] = test: Reduction of bruch's membrane rupture in laser-induced choroidoal neovascularization in mouse administered topically at 1.83% w/v after 14 days relative to control; assay type: functional; parameters: scale not given: the % may be the effect or the level left
Method in brief: (§2)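 Laser rupture of Bruch's membrane in female C57BL/6J mice aged 4–5 weeks, ketamine-anesthetized; only bubble-forming burns were counted. Eight mice/group got one 10 µL drop of vehicle, 0.61% or 1.83% w/v prodrug t.i.d., 4 h apart, with the fellow eye untreated; a fourth group had no treatment. On day 14, mice were perfused with fluorescein-dextran and CNV area was measured on choroidal flatmounts. Linear mixed model with Dunnett adjustment.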

[8] = AUC (0 to 24 hrs) in C57BL/6 mouse cornea at 172 nM instilled per eye; assay type: ADME, organism-based; parameters: time < 24 hr, dose 172 nM, route ophthalmic; details: topical or ocular, 172 nM per eye; method in brief: as §1
[9] = molecular target: Vascular endothelial growth factor receptor 2 (Homo sapiens, UniProt P35968); test: Inhibition of VEGFR2
Chain of Vascular endothelial growth factor receptor 2 (P35968 whole entry): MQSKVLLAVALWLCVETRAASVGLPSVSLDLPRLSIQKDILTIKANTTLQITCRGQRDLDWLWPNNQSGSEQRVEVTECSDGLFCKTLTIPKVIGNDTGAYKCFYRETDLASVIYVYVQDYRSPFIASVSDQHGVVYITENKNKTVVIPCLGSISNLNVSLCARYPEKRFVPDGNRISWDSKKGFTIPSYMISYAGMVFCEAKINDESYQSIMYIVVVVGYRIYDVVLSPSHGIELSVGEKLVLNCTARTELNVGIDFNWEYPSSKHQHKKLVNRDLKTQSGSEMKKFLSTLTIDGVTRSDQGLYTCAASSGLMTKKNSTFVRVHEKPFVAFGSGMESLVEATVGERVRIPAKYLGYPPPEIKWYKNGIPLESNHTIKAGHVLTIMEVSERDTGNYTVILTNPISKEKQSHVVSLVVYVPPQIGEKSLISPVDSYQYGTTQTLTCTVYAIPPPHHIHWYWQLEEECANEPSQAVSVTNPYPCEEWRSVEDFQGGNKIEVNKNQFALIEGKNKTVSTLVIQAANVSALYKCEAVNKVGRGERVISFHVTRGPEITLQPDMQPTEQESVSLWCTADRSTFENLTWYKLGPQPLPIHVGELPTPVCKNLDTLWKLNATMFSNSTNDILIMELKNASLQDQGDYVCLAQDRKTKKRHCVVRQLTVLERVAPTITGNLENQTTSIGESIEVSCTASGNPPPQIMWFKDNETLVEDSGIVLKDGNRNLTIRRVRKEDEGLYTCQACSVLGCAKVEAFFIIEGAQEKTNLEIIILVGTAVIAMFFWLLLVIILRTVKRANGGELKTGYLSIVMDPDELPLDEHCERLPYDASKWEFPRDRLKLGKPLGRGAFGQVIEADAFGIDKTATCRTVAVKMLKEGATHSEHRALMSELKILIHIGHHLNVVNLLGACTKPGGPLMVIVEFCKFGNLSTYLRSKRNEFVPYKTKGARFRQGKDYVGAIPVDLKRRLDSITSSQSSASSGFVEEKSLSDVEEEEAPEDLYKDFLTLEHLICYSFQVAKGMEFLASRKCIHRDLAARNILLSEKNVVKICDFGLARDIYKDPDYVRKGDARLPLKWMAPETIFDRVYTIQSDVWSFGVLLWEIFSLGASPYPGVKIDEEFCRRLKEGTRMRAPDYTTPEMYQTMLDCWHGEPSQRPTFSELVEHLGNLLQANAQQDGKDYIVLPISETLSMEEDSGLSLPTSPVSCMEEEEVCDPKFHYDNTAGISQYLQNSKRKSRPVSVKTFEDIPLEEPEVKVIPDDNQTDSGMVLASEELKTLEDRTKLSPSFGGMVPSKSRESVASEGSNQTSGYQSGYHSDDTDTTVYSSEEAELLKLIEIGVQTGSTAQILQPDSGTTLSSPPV

Mus musculus [10] = species: Mus musculus; test: Tmax in C57BL/6 mouse cornea assessed as 4-chloro-3-{5-methyl-3-[4-(2-pyrrolidin-1-yl-ethoxy)phenylamino]benzo[1,2,4]triazin-7-yl}phenol at 172 nM instilled per eye; assay type: ADME, organism-based; details: in vivo, topical_or_ocular, 0.172 µM; method in brief: as §1
Mus musculus [11] = species: Mus musculus; test: AUC (0 to 24 hrs) in C57BL/6 mouse retina assessed as 4-chloro-3-{5-methyl-3-[4-(2-pyrrolidin-1-yl-ethoxy)phenylamino]benzo[1,2,4]triazin-7-yl}phenol at 172 nM instilled per eye; assay type: ADME, organism-based; parameters: time < 24 hr, dose 172 nM, route ophthalmic; details: in vivo, topical_or_ocular, 0.172 µM; method in brief: as §1
Mus musculus [12] = species: Mus musculus; test: Tmax in C57BL/6 mouse retina assessed as 4-chloro-3-{5-methyl-3-[4-(2-pyrrolidin-1-yl-ethoxy)phenylamino]benzo[1,2,4]triazin-7-yl}phenol at 172 nM instilled per eye; assay type: ADME, organism-based; details: in vivo, topical_or_ocular, 0.172 µM; method in brief: as §1
Mus musculus [13] = species: Mus musculus; test: Cmax in C57BL/6 mouse choroid/sclera assessed as 4-chloro-3-{5-methyl-3-[4-(2-pyrrolidin-1-yl-ethoxy)phenylamino]benzo[1,2,4]triazin-7-yl}phenol at 172 nM instilled per eye; assay type: ADME, organism-based; parameters: dose 172 nM, route ophthalmic; details: in vivo, topical_or_ocular, 0.172 µM; method in brief: as §1
Mus musculus [14] = test: Reduction of VEGF-induced retinal leak in BALB/c mouse administered topically at 210 nM q.d; assay type: functional; parameters: scale not given: the % may be the effect or the level left
Mus musculus [15] = species: Mus musculus; test: Tmax in C57BL/6 mouse choroid/sclera assessed as 4-chloro-3-{5-methyl-3-[4-(2-pyrrolidin-1-yl-ethoxy)phenylamino]benzo[1,2,4]triazin-7-yl}phenol at 172 nM instilled per eye; assay type: ADME, organism-based; details: in vivo, topical_or_ocular, 0.172 µM; method in brief: as §1
[16] = Cmax in C57BL/6 mouse choroid/sclera at 172 nM instilled per eye; assay type: ADME, organism-based; parameters: dose 172 nM, route ophthalmic; details: topical or ocular, 172 nM per eye; method in brief: as §1
Mus musculus [17] = test: Reduction of bruch's membrane rupture in laser-induced choroidoal neovascularization in mouse administered topically at 0.61% w/v after 14 days relative to control; assay type: functional; parameters: scale not given: the % may be the effect or the level left; method in brief: as §2
[18] = AUC (0 to 24 hrs) in C57BL/6 mouse choroid/sclera at 172 nM instilled per eye; assay type: ADME, organism-based; parameters: dose 172 nM, time < 24 hr, route ophthalmic; details: topical or ocular, 172 nM per eye; method in brief: as §1
[19] = AUC (0 to 24 hrs) in C57BL/6 mouse retina at 172 nM instilled per eye; assay type: ADME, organism-based; parameters: dose 172 nM, time < 24 hr, route ophthalmic; details: topical or ocular, 172 nM per eye; method in brief: as §1
Mus musculus [20] = species: Mus musculus; test: Cmax in C57BL/6 mouse cornea assessed as 4-chloro-3-{5-methyl-3-[4-(2-pyrrolidin-1-yl-ethoxy)phenylamino]benzo[1,2,4]triazin-7-yl}phenol at 172 nM instilled per eye; assay type: ADME, organism-based; parameters: dose 172 nM, route ophthalmic; details: in vivo, topical_or_ocular, 0.172 µM; method in brief: as §1
[21] = Cmax in C57BL/6 mouse cornea at 172 nM instilled per eye; assay type: ADME, organism-based; parameters: dose 172 nM, route ophthalmic; details: topical or ocular, 172 nM per eye; method in brief: as §1
Mus musculus [22] = species: Mus musculus; test: AUC (0 to 24 hrs) in C57BL/6 mouse choroid/sclera assessed as 4-chloro-3-{5-methyl-3-[4-(2-pyrrolidin-1-yl-ethoxy)phenylamino]benzo[1,2,4]triazin-7-yl}phenol at 172 nM instilled per eye; assay type: ADME, organism-based; parameters: dose 172 nM, time < 24 hr, route ophthalmic; details: in vivo, topical_or_ocular, 0.172 µM; method in brief: as §1
Mus musculus [23] = species: Mus musculus; test: Cmax in C57BL/6 mouse retina assessed as 4-chloro-3-{5-methyl-3-[4-(2-pyrrolidin-1-yl-ethoxy)phenylamino]benzo[1,2,4]triazin-7-yl}phenol at 172 nM instilled per eye; assay type: ADME, organism-based; parameters: dose 172 nM, route ophthalmic; details: in vivo, topical_or_ocular, 0.172 µM; method in brief: as §1
[24] = Tmax in C57BL/6 mouse cornea at 172 nM instilled per eye; assay type: ADME, organism-based; details: topical or ocular, 172 nM per eye; method in brief: as §1
[25] = molecular target: Proto-oncogene tyrosine-protein kinase Src (Homo sapiens, UniProt P12931); test: Inhibition of Src
Chain of Proto-oncogene tyrosine-protein kinase Src (P12931 2-536 limits assumed): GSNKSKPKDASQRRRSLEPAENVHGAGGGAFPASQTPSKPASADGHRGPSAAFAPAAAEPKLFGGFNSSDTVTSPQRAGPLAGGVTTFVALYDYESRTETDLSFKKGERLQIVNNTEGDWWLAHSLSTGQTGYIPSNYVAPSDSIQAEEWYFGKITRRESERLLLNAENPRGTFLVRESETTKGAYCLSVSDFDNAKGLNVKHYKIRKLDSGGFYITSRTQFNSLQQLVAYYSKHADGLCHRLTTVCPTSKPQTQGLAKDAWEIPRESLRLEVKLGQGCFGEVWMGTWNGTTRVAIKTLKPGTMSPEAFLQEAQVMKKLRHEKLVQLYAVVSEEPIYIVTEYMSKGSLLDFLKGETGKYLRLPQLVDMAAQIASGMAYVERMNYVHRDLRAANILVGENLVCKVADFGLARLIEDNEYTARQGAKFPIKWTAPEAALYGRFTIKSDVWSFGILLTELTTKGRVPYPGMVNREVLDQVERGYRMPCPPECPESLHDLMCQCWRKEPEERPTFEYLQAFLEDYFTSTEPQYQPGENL

Mus musculus [26] = species: Mus musculus; test: Tmax in C57BL/6 mouse plasma assessed as 4-chloro-3-{5-methyl-3-[4-(2-pyrrolidin-1-yl-ethoxy)phenylamino]benzo[1,2,4]triazin-7-yl}phenol at 172 nM instilled per eye; assay type: ADME, organism-based; details: in vivo, topical_or_ocular, 0.172 µM; method in brief: as §1
Mus musculus [27] = species: Mus musculus; test: AUC (0 to 24 hrs) in C57BL/6 mouse cornea assessed as 4-chloro-3-{5-methyl-3-[4-(2-pyrrolidin-1-yl-ethoxy)phenylamino]benzo[1,2,4]triazin-7-yl}phenol at 172 nM instilled per eye; assay type: ADME, organism-based; parameters: time < 24 hr, dose 172 nM, route ophthalmic; details: in vivo, topical_or_ocular, 0.172 µM; method in brief: as §1
Mus musculus [28] = species: Mus musculus; test: Cmax in C57BL/6 mouse plasma assessed as 4-chloro-3-{5-methyl-3-[4-(2-pyrrolidin-1-yl-ethoxy)phenylamino]benzo[1,2,4]triazin-7-yl}phenol at 172 nM instilled per eye; assay type: ADME, organism-based; parameters: dose 172 nM, route ophthalmic; details: in vivo, topical_or_ocular, 0.172 µM; method in brief: as §1
[29] = Tmax in C57BL/6 mouse choroid/sclera at 172 nM instilled per eye; assay type: ADME, organism-based; details: topical or ocular, 172 nM per eye; method in brief: as §1

SMILES: Cc1cc(-c2cc(OC(=O)c3ccc(CN4CCOCC4)cc3)ccc2Cl)cc2nnc(Nc3ccc(OCCN4CCCC4)cc3)nc12
remaining at 1 h [1]: > 90%

SMILES: Cc1cc(-c2cc(OC(=O)c3c(Cl)cccc3Cl)ccc2Cl)cc2nnc(Nc3ccc(OCCN4CCCC4)cc3)nc12
remaining at 1 h [1]: > 90%
Stability [2]: 1.7 ng/mL/h

SMILES: Cc1cc(-c2cc(OC(=O)c3ccccc3)ccc2Cl)cc2nnc(Nc3ccc(OCCN4CCCC4)cc3)nc12 [TG100-801]
Cmax at 0.172 µM [3]: 5.3 µM
concentration at 24 h [4]: < 1 ng/mL
IC50 [5]: ≥ 2500 nM
Tmax at 0.172 µM [6]: 24 h
Activity (Mus musculus [7]): 35%
AUC(0-t) at 24 h, 0.172 µM [8]: 55000 ng·h/mL
IC50 [9]: ≥ 10000 nM
Tmax (Mus musculus [10]): 7 h
AUC (Mus musculus [11]): 35000 ng·h/mL
Tmax (Mus musculus [12]): 24 h
Cmax (Mus musculus [13]): 29 µM
Activity (Mus musculus [14]): 100%
Tmax (Mus musculus [15]): 24 h
Cmax at 0.172 µM [16]: 27 µM
Activity (Mus musculus [17]): 46%
AUC(0-t) at 24 h, 0.172 µM [18]: 430000 ng·h/mL
AUC(0-t) at 24 h, 0.172 µM [19]: 63000 ng·h/mL
Cmax (Mus musculus [20]): 33 µM
remaining at 1 h [1]: > 90%
Cmax at 0.172 µM [21]: 3.7 µM
AUC (Mus musculus [22]): 540000 ng·h/mL
Stability [2]: 288 ng/mL/h
Cmax (Mus musculus [23]): 2.4 µM
Tmax at 0.172 µM [24]: 24 h
IC50 [25]: ≥ 10000 nM
Tmax (Mus musculus [26]): 24 h
AUC (Mus musculus [27]): 670000 ng·h/mL
Cmax (Mus musculus [28]): 0.005 µM
Tmax at 0.172 µM [29]: 24 h

SMILES: Cc1cc(-c2ccccc2Cl)cc2nnc(Nc3ccc(OCCN4CCCC4)cc3)nc12
IC50 [9]: 1900 nM

SMILES: Cc1cc(-c2cc(O)ccc2Cl)cc2nnc(Nc3ccc(S(=O)(=O)C4CCNCC4)cc3)nc12
IC50 [9]: 1.7 nM

Second part, the compound after the results:

remaining at 1 h [1]: > 90%
Stability [2]: 172 ng/mL/h
SMILES: Cc1cc(-c2cc(OC(=O)C(C)(C)C)ccc2Cl)cc2nnc(Nc3ccc(OCCN4CCCC4)cc3)nc12

remaining at 1 h [1]: 50%
SMILES: Cc1cc(-c2cc(OC(=O)c3cccnc3)ccc2Cl)cc2nnc(Nc3ccc(OCCN4CCCC4)cc3)nc12

remaining at 1 h [1]: < 20%
SMILES: Cc1cc(-c2cc(OC(=O)CN)ccc2Cl)cc2nnc(Nc3ccc(OCCN4CCCC4)cc3)nc12

remaining at 1 h [1]: 50%
SMILES: Cc1cc(-c2cc(OC(=O)C(C)C)ccc2Cl)cc2nnc(Nc3ccc(OCCN4CCCC4)cc3)nc12
